# Reference: ChEMBL document CHEMBL4229460, “Design and biological evaluation of novel hybrids of 1, 5-diarylpyrazole and Chrysin for selective COX-2 inhibition” (Bioorg Med Chem, 2018)
# pIC50: −log10 of the molar value.
# Assays:
# [1] = target: Prostaglandin G/H synthase 1 (Homo sapiens, UniProt P23219); test: Inhibition of COX1 (unknown origin) using arachidonic acid as substrate pretreated for 10 mins followed by substrate addition and measured after 2 mins by ELISA; type: ADME
# [2] = target: T1, Prostaglandin G/H synthase 2 (Homo sapiens, UniProt P35354); test: Inhibition of COX2 (unknown origin) using arachidonic acid as substrate pretreated for 10 mins followed by substrate addition and measured after 2 mins by ELISA
# T1 sequence (P35354 whole entry): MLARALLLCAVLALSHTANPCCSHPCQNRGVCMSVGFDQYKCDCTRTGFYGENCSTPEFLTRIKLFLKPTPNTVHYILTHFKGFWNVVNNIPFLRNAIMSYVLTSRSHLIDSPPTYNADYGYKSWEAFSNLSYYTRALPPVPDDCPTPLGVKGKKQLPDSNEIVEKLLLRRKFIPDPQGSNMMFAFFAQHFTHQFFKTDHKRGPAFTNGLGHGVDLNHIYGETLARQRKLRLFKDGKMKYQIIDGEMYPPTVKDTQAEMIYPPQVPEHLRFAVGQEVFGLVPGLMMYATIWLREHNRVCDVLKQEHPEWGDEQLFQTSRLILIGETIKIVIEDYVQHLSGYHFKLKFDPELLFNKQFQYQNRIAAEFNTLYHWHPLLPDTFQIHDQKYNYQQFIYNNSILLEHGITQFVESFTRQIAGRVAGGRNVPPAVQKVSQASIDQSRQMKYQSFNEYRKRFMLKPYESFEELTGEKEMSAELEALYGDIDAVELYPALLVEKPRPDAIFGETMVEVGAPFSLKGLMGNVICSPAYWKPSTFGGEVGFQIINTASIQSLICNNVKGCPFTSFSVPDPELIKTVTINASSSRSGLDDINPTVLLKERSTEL
# Homo sapiens = species: Homo sapiens; test: Selectivity index, ratio of IC50 for COX1 (unknown origin) to ratio of IC50 for COX2 (unknown origin)
# Procedure, shortened: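 Enzyme ELISA kit: COX-1 or COX-2 preincubated with compound at 0, 1, 10 or 100 μM for 10 min at 37 °C in 0.1 M Tris-HCl pH 8.0, 5 mM EDTA, 2 mM phenol, 1 μM heme. Started with 100 μM arachidonic acid for 2 min at 37 °C, stopped with 1 M HCl. PGH₂ reduced by stannous chloride; PGF2α read by enzyme immunoassay at 450 nm. Index taken as the ratio of the COX IC50 values.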
# MCF7 = test: Antiproliferative activity against human MCF7 cells after 48 hrs by MTT assay; type: functional, cell-based; details: MCF7, 48 h
# B16-F10 = test: Antiproliferative activity against mouse B16F10 cells after 48 hrs by MTT assay; type: functional, cell-based; details: B16-F10, 48 h
# Procedure, shortened: (§1)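 Cells kept in DMEM with 10% FBS, penicillin/streptomycin, 37 °C, 5% CO₂. Seeded at 5 × 10⁴ cells/well and allowed to adhere 12 h. Exposed to 0, 0.1, 1, 10 and 100 μM (final) for 48 h. Viability read by MTT reduction at OD 570 nm with 630 nm reference. IC50 reported as mean ± SD of three independent experiments.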
# A549 = test: Antiproliferative activity against human A549 cells after 48 hrs by MTT assay; type: functional, cell-based; details: A549, 48 h; procedure, shortened: as §1
# HeLa = test: Antiproliferative activity against human HeLa cells after 48 hrs by MTT assay; type: functional, cell-based
# HEK-293T = test: Cytotoxicity against human 293T cells after 48 hrs by MTT assay; type: cell-based
# Sequence of Prostaglandin G/H synthase 1 (P23219 whole entry): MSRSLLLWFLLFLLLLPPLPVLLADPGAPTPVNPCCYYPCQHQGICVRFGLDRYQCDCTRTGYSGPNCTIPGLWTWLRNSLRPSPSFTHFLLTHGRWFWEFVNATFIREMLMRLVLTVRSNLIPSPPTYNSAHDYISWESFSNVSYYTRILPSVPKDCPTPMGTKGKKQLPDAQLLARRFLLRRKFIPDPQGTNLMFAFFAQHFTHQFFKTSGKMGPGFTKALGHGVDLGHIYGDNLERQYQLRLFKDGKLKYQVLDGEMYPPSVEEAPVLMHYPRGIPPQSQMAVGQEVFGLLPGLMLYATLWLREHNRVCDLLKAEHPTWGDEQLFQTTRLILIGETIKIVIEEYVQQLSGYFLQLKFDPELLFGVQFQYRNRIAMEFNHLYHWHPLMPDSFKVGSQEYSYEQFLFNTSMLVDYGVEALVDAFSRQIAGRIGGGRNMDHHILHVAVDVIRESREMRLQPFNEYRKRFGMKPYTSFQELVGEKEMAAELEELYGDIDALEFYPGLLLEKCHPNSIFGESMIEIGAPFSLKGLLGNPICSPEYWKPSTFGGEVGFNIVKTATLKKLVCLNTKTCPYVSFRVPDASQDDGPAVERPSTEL
Structure (SMILES),pIC50 [1],pIC50 [2],Ratio IC50 (Homo sapiens),pIC50 (MCF7),pIC50 (B16-F10),pIC50 (A549),pIC50 (HeLa),pIC50 (HEK-293T)
Cc1ccc(-c2cc(COC(=O)COc3cc(O)c4c(=O)cc(-c5ccccc5)oc4c3)nn2-c2ccc(C)cc2)cc1,4.38,6.38,96,5.49,5.45,5.54,5.54,3.71
COc1ccc(-c2cc(COC(=O)COc3cc(O)c4c(=O)cc(-c5ccccc5)oc4c3)nn2-c2ccc(Cl)cc2)cc1,4.33,6.46,132,< 4.00,4.91,4.90,5.25,3.54
Cc1cccc(-c2cc(COC(=O)COc3cc(O)c4c(=O)cc(-c5ccccc5)oc4c3)nn2-c2ccc(Cl)cc2)c1,4.56,5.75,15.6,4.63,5.31,4.49,5.39,3.79
O=C(COc1cc(O)c2c(=O)cc(-c3ccccc3)oc2c1)OCc1cc(-c2cccc(Cl)c2)n(-c2ccc(Cl)cc2)n1,4.43,6.37,87.3,5.40,5.24,5.36,< 4.00,3.57
Cc1ccc(-n2nc(COC(=O)COc3cc(O)c4c(=O)cc(-c5ccccc5)oc4c3)cc2-c2cccc(Cl)c2)cc1,4.30,5.32,10.3,4.66,5.41,5.09,4.59,3.79
Cc1ccc(-n2nc(COC(=O)COc3cc(O)c4c(=O)cc(-c5ccccc5)oc4c3)cc2-c2ccc(Br)cc2)cc1,4.40,5.97,36.5,5.53,4.49,4.64,4.61,3.56
Cc1ccc(-n2nc(COC(=O)COc3cc(O)c4c(=O)cc(-c5ccccc5)oc4c3)cc2-c2cccc(C)c2)cc1,4.49,5.92,27,5.49,5.36,4.93,5.88,3.40
Cc1ccc(-n2nc(COC(=O)COc3cc(O)c4c(=O)cc(-c5ccccc5)oc4c3)cc2-c2ccc(Cl)c(Cl)c2)cc1,4.55,5.30,5.56,4.65,5.12,< 4.00,5.22,3.56
O=c1cc(-c2ccccc2)oc2cc(O)cc(O)c12 [CHRYSIN],–,–,–,4.59,4.76,4.32,4.60,3.50
Cc1ccc(-c2cc(C(F)(F)F)nn2-c2ccc(S(N)(=O)=O)cc2)cc1 [CELECOXIB],–,–,–,4.57,4.72,4.79,4.80,3.65

# Second part, led by results:
pIC50 [1],pIC50 [2],Ratio IC50 (Homo sapiens),pIC50 (MCF7),pIC50 (B16-F10),pIC50 (A549),pIC50 (HeLa),Structure (SMILES),pIC50 (HEK-293T)
4.38,5.78,25.3,4.65,4.81,4.77,5.69,O=C(COc1cc(O)c2c(=O)cc(-c3ccccc3)oc2c1)OCc1cc(-c2ccc([N+](=O)[O-])cc2)n(-c2ccccc2)n1,3.72
4.59,5.92,21,5.29,5.16,4.87,4.87,COc1cccc(-c2cc(COC(=O)COc3cc(O)c4c(=O)cc(-c5ccccc5)oc4c3)nn2-c2ccccc2)c1,3.50
4.36,5.45,12.2,5.04,4.96,4.40,5.55,O=C(COc1cc(O)c2c(=O)cc(-c3ccccc3)oc2c1)OCc1cc(-c2cccc(F)c2)n(-c2ccccc2)n1,3.70
< 4.30,5.17,> 7,5.48,5.19,5.26,5.20,O=C(COc1cc(O)c2c(=O)cc(-c3ccccc3)oc2c1)OCc1cc(-c2ccc(Cl)c(Cl)c2)n(-c2ccccc2)n1,3.63
4.48,5.66,13.1,5.46,5.80,5.49,5.62,O=C(COc1cc(O)c2c(=O)cc(-c3ccccc3)oc2c1)OCc1cc(-c2ccccc2)n(-c2ccccc2)n1,3.76
4.35,6.03,48.4,5.27,5.59,5.35,5.32,Cc1ccc(-c2cc(COC(=O)COc3cc(O)c4c(=O)cc(-c5ccccc5)oc4c3)nn2-c2ccccc2)cc1,3.50
4.47,5.23,5.68,4.90,4.66,< 4.00,4.51,O=C(COc1cc(O)c2c(=O)cc(-c3ccccc3)oc2c1)OCc1cc(-c2cccc([N+](=O)[O-])c2)n(-c2ccccc2)n1,3.46
4.39,5.32,8.58,5.10,5.19,5.18,5.36,O=C(COc1cc(O)c2c(=O)cc(-c3ccccc3)oc2c1)OCc1cc(-c2cccc(C(F)(F)F)c2)n(-c2ccccc2)n1,3.57
4.52,5.55,10.6,4.75,4.18,5.34,< 4.00,Cc1ccc(-n2nc(COC(=O)COc3cc(O)c4c(=O)cc(-c5ccccc5)oc4c3)cc2-c2ccc(F)cc2)cc1,3.58
4.39,5.84,28.4,5.10,4.75,5.33,4.91,Cc1ccc(-c2cc(COC(=O)COc3cc(O)c4c(=O)cc(-c5ccccc5)oc4c3)nn2-c2ccc(Cl)cc2)cc1,3.65
4.38,6.27,75.9,5.15,5.75,4.98,5.57,COc1ccc(-c2cc(COC(=O)COc3cc(O)c4c(=O)cc(-c5ccccc5)oc4c3)nn2-c2ccccc2)cc1,3.59
< 4.30,5.67,> 23,< 4.00,4.68,5.43,5.57,Cc1ccc(-n2nc(COC(=O)COc3cc(O)c4c(=O)cc(-c5ccccc5)oc4c3)cc2-c2ccc(Cl)cc2)cc1,3.52
4.35,5.86,32.1,4.80,5.57,5.23,4.74,Cc1ccc(-n2nc(COC(=O)COc3cc(O)c4c(=O)cc(-c5ccccc5)oc4c3)cc2-c2ccc([N+](=O)[O-])cc2)cc1,3.67
4.48,5.36,7.61,4.96,5.01,5.10,5.18,O=C(COc1cc(O)c2c(=O)cc(-c3ccccc3)oc2c1)OCc1cc(-c2ccc(C(F)(F)F)cc2)n(-c2ccccc2)n1,3.79
